Data published in ChEMBL document CHEMBL2429868, “Structural optimization of quinolon-4(1H)-imines as dual-stage antimalarials: toward increased potency and metabolic stability” (J Med Chem, 2013).
pEC50, pIC50: −log10 of the molar value. Values after ≈ are worked out from the molar mass of the structure shown. Active and inactive are the calls of the source. The calls are words filed in the database; no cut-off is given here.

Legend:
Plasmodium berghei [1] = assay: Antiplasmodial activity against liver stage of Plasmodium berghei infected in human HuH7 cells assessed as parasite growth inhibition incubated for 1 hr prior to parasite infection measured after 48 hrs; type: functional, organism-based; conditions: Huh-7, Liver
Outline: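 Huh-7 cells (12 × 10^3/well) seeded the day before, given compound (10 mM MeOH stock diluted in medium) 1 h before adding 10 000 P. berghei PbGFP-Luccon sporozoites/well from mosquito salivary glands, then spun 1700g 5 min. Medium with compound renewed at 24 h. Luminescence read 48 h post-infection; IC50 by nonlinear regression of normalized dose–response.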

HEK-293T = assay: Cytotoxicity against HEK293T cells; type: cell-based; conditions: Homo sapiens
Outline: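 HEK293T seeded the day before in RPMI 1640 with 10% FBS, penicillin/streptomycin and 2 mM L-glutamine. Serial dilutions from DMSO were added for 48 h at 37 °C, 5% CO2. Then MTT for 3 h, formazan taken up in DMSO, absorbance read at 570 nm. EC50 by nonlinear regression of the concentration–response curve.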

[2] = Selectivity index, ratio of EC50 for HEK293T cells to IC50 for blood stage of chloroquine-resistant Plasmodium falciparum W2 infected in human RBC; type: functional, HEK-293T
Outline: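 Ratio of two values. EC50: HEK293T cells seeded the previous day in RPMI 1640/10% FBS, given serial DMSO-diluted compound for 48 h at 37 °C, 5% CO2, then MTT for 3 h; formazan read at 570 nm and EC50 fitted by nonlinear regression. IC50: 48 h W2 blood-stage growth in human RBCs, scored by YOYO-1 flow cytometry.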

Plasmodium falciparum [3] = assay: Antiplasmodial activity against blood stage of chloroquine-resistant Plasmodium falciparum W2 infected in human RBC assessed as parasite growth inhibition after 48 hrs by flow cytometric analysis; type: functional, organism-based; conditions: W2, 48 h
Plasmodium berghei [4] = assay: Potency index, ratio of primaquine IC50 to compound IC50 for liver stage of Plasmodium berghei infected in human HuH7 cells; type: functional, Huh-7
Huh-7 = assay: Cytotoxicity against human HuH7 cells assessed as cell viability up to 5 uM by AlamarBlue assay; type: cell-based
Outline: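 Huh-7 hepatoma cells in RPMI 1640 with 10% FCS, nonessential amino acids, glutamine and 10 mM HEPES pH 7, kept at 37 °C, 5% CO2. Treated as in the liver-stage infection assay. Viability read by AlamarBlue per manufacturer's protocol.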

[5] = Inhibition of hemozoin-like crystal formation after 5 days; type: functional; conditions: 120 h
Outline: (§1)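 Hemozoin-like crystal stock sonicated 3 min and diluted in broth to 2 μM final (heme equivalents). Compounds from 25 mM DMSO stocks were 0.22-μm filtered and dosed at 0–1000 μM final. Incubated 37 °C, 5% CO2, 5 days, then scored for presence or absence of crystal growth. Run in triplicate.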

Plasmodium falciparum [6] = assay: Antiplasmodial activity against Plasmodium falciparum 3D7 transfected with yeast GFP-tagged DHODH assessed as parasite growth inhibition; type: functional, organism-based
Plasmodium falciparum [7] = assay: Antiplasmodial activity against Plasmodium falciparum 3D7 assessed as parasite growth inhibition; type: functional, organism-based
Liver microsomes [8] = assay: Metabolic stability in rat liver microsomes assessed as compound remaining at 1 uM after 6 hrs by HPLC analysis in absence of NADPH-regenerating system; type: ADME, Microsome
Outline: (§2)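 Compound at 1 μM incubated at 37 °C with pooled rat liver microsomes (0.2 mg protein/mL) in 10 mM phosphate buffer, pH 7.4. Reaction started with NADPH-regenerating system A (NADP+, glucose 6-phosphate, MgCl2) plus B (glucose 6-phosphate dehydrogenase); no-cofactor runs used water instead. Remaining compound measured after 6 h by RP-18 HPLC in acetonitrile/water 25:75, 1 mL/min.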

[9] = Metabolic stability in rat liver microsomes assessed as compound remaining at 1 uM after 6 hrs by HPLC analysis in presence of NADPH-regenerating system; type: ADME, Microsome; conditions: read-out: Stability; outline: as §2
[10] = Chemical stability in aqueous buffer at pH 7.4 at 37 degC measured for 10 days; type: physicochemical; conditions: pH 7.4, 240 h
Outline: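 Stability tested by holding compound in aqueous buffer at pH 7.4 (and pH 0.3) at 37 °C for 10 days.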

Liver microsomes [11] = assay: Drug metabolism in rat liver microsomes assessed as quinoline metabolite formation through N-dealkylation of compound after 6 hrs by mass spectrophotometric analysis; type: ADME, Microsome
[12] = Inhibition of hemozoin-like crystal formation at 1 to 1000 uM after 5 days; type: functional; outline: as §1
Plasmodium falciparum [13] = assay: Inhibition of Plasmodium falciparum cytochrome bc1 complex using decylubiquinol as substrate at <= 10 uM by UV-visible spectrophotometric analysis

Compound | pIC50 (Plasmodium berghei [1]) | pEC50 (HEK-293T) | Selectivity Index [2] | pIC50 (Plasmodium falciparum [3]) | Activity (Huh-7) | Stability (Liver microsomes [8]) | remaining at 6 h, 1 µM [9] | other results
Clc1ccc2/c(=N/c3ccc(Br)cc3)ccn(CCCN3CCCCC3)c2c1 | 5.52 | < 4.00 | >1351 | 7.13 |  |  |  | 
c1ccc(-c2ccc(/N=c3\ccn(CCCN4CCCCC4)c4cc(-c5cnc6ccccc6c5)ccc34)cc2)cc1 | 6.15 | 5.11 | 143 | 7.27 |  |  |  | Ratio IC50 (Plasmodium berghei [4]): > 10
Fc1ccc(-c2ccc3/c(=N/c4ccc(-c5ccccc5)cc4)ccn(CCCN4CCCCC4)c3c2)cc1 | 5.68 | 5.12 | 138 | 7.26 | Non-toxic |  |  | MIC [5]: 500 µM (≈ 258 µg/mL)
Clc1ccc2/c(=N/c3ccc(-c4ccccc4)cc3)ccn(CCN3CCCC3)c2c1 | 5.46 | < 4.00 | >900 | 6.95 |  |  |  | pIC50 (Plasmodium falciparum [6]): 6.73; pIC50 (Plasmodium falciparum [7]): 6.75
CCN(CC)CCCCn1cc/c(=N\c2ccc(-c3ccccc3)cc2)c2ccc(C(F)(F)F)cc21 |  | < 4.00 | >1988 | 7.30 |  | Stable | 81.5% | 
Clc1ccc2c(c1)/c(=N/c1ccc(-c3ccccc3)cc1)ccn2CCCN1CCCCC1 |  | 4.66 | 219 | 7.00 | Non-toxic | Stable | 75% | Stability [10]: Stable; MIC [5]: 1000 µM (≈ 456 µg/mL); Drug metabolism (Liver microsomes [11]): Active
GENTAMICIN |  |  |  |  |  |  |  | inhibition [12]: inactive
Cc1ccc(/N=c2\ccn(CCCN3CCCCC3)c3cc(Cl)ccc23)cc1 |  | < 4.00 | >302 | 6.48 |  |  |  | 
FC(F)(F)c1ccc2/c(=N/c3ccc(-c4ccccc4)cc3)ccn(CCCN3CCCCC3)c2c1 |  | 4.25 | 158 | 6.44 |  | Stable | 65% | pIC50 (Plasmodium falciparum [6]): 6.71; pIC50 (Plasmodium falciparum [7]): 6.87
CCN(CC)CCCn1cc/c(=N\c2ccc(-c3ccccc3)cc2)c2ccc(C(F)(F)F)cc21 |  | < 4.00 | >694 | 6.84 |  |  |  | 
CCN(CC)CCCC(C)Nc1ccnc2cc(Cl)ccc12 (stereo not given) [CHLOROQUINE] |  |  |  |  |  |  |  | MIC [5]: 125 µM (≈ 40 µg/mL)
FC(F)(F)c1ccc2/c(=N/c3ccc(-c4ccccc4)cc3)ccn(CCN3CCCC3)c2c1 |  | < 4.00 | >442 | 6.65 | Non-toxic | Stable | 79% | inhibition [12]: inactive
FC(F)(F)c1ccc2c(c1)/c(=N/c1ccc(-c3ccccc3)cc1)ccn2CCCN1CCCCC1 |  | 4.63 | 38 | 6.20 | Non-toxic |  |  | MIC [5]: 1000 µM (≈ 490 µg/mL)
Fc1ccc(-c2ccc3/c(=N/c4ccccc4)ccn(CCCN4CCCCC4)c3c2)cc1 | 5.86 | < 4.00 | >463 | 6.67 |  |  |  | 
c1ccc(-c2ccc(/N=c3\ccn(CCCN4CCCCC4)c4cc(Nc5ccccn5)ccc34)cc2)cc1 | 6.36 | 5.13 | 21 | 6.45 |  |  |  | Ratio IC50 (Plasmodium berghei [4]): > 10
CCN(CC)CCn1cc/c(=N\c2ccc(-c3ccccc3)cc2)c2ccc(C(F)(F)F)cc21 | 5.34 | 4.41 | 73 | 6.28 | Non-toxic | Stable | 80.4% | inhibition [12]: inactive
Clc1ccc2/c(=N/c3ccc(Oc4ccccc4)cc3)ccn(CCCN3CCCCC3)c2c1 |  | 4.51 | 191 | 6.80 | Non-toxic | Stable | 73% | MIC [5]: 500 µM (≈ 236 µg/mL)
CCN(CC)CCn1cc/c(=N\c2ccc(-c3ccccc3)cc2)c2ccc(Cl)cc21 |  | 4.43 | 74 | 6.30 |  | Stable | 68% | 
Clc1ccc(/N=c2\ccn(CCCN3CCCCC3)c3cc(Cl)ccc23)cc1 | 5.57 | < 4.00 | >386 | 6.59 | Non-toxic |  |  | inhibition [12]: inactive
CCN(CC)CCCn1cc/c(=N\c2ccc(-c3ccccc3)cc2)c2ccc(Cl)cc21 |  | < 4.00 | >662 | 6.82 |  |  |  | 
Fc1ccc(/N=c2\ccn(CCCN3CCCCC3)c3cc(Cl)ccc23)cc1 | 5.32 | < 4.00 | >271 | 6.43 | Non-toxic |  |  | inhibition [12]: inactive
Clc1ccc2/c(=N/c3ccc(-c4ccccc4)cc3)ccn(CCCN3CCCCC3)c2c1 |  | 4.38 | 290 | 6.84 |  |  |  | pIC50 (Plasmodium falciparum [6]): 7.28; pIC50 (Plasmodium falciparum [7]): 7.13
CCN(CC)CCCCn1cc/c(=N\c2ccc(-c3ccccc3)cc2)c2ccc(Cl)cc21 | 5.58 | < 4.00 | >1479 | 7.17 |  | Stable | 62.7% | inhibition (Plasmodium falciparum [13]): inactive; pIC50 (Plasmodium falciparum [6]): 7.17; pIC50 (Plasmodium falciparum [7]): 7.19
Clc1ccc2/c(=N/c3ccccc3)ccn(CCCN3CCCCC3)c2c1 |  | < 4.00 | >366 | 6.56 | Non-toxic |  |  | inhibition [12]: inactive
